Some results are limits rather than exact numbers.

Assay [1] relates to Mus musculus. Put plainly: Anticonvulsant activity against audiogenic tonus seizures in ip dosed DBA/2 mouse epilepsy model administered 30 mins before auditory simulation. It is filed as functional. Conditions: DBA/2, ip. The method, boiled down: (§1)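 DBA/2 mice (sound-seizure susceptible), 8e12 g, 22e25 days old, either sex, groups of 10. Vehicle or each dose given 30 min before auditory stimulation. Latency to and incidence of each seizure phase scored. ED50 for each phase taken from dose-response curves fitted by the Litchfield and Wilcoxon method.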

In assay [2] the test system is Mus musculus. The assay can be described thus: Anticonvulsant activity against audiogenic clonus seizures in ip dosed DBA/2 mouse epilepsy model administered 30 mins before auditory simulation. The assay is classed as functional. Conditions: DBA/2, ip. The method, boiled down: as §1

As usually defined, the ED50 is the dose that gives a 50% effect, or the effect in half of the subjects. Read a low ED50 as an effect at a small dose. Turning to `COc1cc2c(cc1OC)C(c1ccc(Cl)cc1)N(C(C)=O)CC2` (centres undefined), the ED50 in the assay with Mus musculus [1] was 1.22 mg/kg; with Mus musculus [2] it was 2.25 mg/kg.

Consider `COc1cc2c(cc1OC)C(c1ccccc1)N(C(=O)NC1CCCC1)CC2` (centres undefined), for which the 50% effective dose (ED50) is 15.1 mg/kg in the assay on Mus musculus [1] and over 35 mg/kg in the assay on Mus musculus [2].

`CCCC(CCC)C(=O)O` [VALPROIC ACID]: the results for the median effective dose (ED50) in the assay on Mus musculus [1] and in the assay on Mus musculus [2] were 9.9 mg/kg and 20.3 mg/kg, respectively.

`CCCCNC(=O)N1CCc2cc(OC)c(OC)cc2C1c1ccc(Br)cc1` (centres undefined): the ED50 with Mus musculus [1] is 15.5 mg/kg; in the assay on Mus musculus [2], over 35 mg/kg.

Turning to `COc1cc2c(cc1OC)C(c1ccc(Br)cc1)N(C(=O)NC(C)(C)C)CC2` (centres undefined), the ED50 with Mus musculus [1] is 16.9 mg/kg; in the assay with Mus musculus [2], over 35 mg/kg.

Take `COc1cc2c(cc1OC)C(c1ccc(F)cc1)N(C(=O)NC(C)(C)C)CC2` (centres undefined): the 50% effective dose (ED50) in the assay with Mus musculus [1] was 18.7 mg/kg; in the assay on Mus musculus [2], over 35 mg/kg.

For `COc1cc2c(cc1OC)C(c1ccc(F)cc1)N(C(=O)NC(C)C)CC2` (centres undefined), the ED50 in the assay with Mus musculus [1] is 17.3 mg/kg; with Mus musculus [2], over 35 mg/kg.

In the case of `COc1cc2c(cc1OC)C(c1ccc(Br)cc1)N(C(=O)CN1CCCCC1)CC2` (centres undefined), the ED50 is 3.86 mg/kg with Mus musculus [1] and 5.99 mg/kg in the assay with Mus musculus [2].

As to `CCCNC(=O)N1CCc2cc(OC)c(OC)cc2C1c1ccccc1` (centres undefined), the 50% effective dose (ED50) was 18.1 mg/kg with Mus musculus [1] and over 35 mg/kg in the assay on Mus musculus [2].

`CCNC(=O)N1CCc2cc(OC)c(OC)cc2C1c1ccccc1` (centres undefined): the ED50 in the assay on Mus musculus [1] is 11.9 mg/kg; in the assay on Mus musculus [2], 32.5 mg/kg.

For the compound `CCCCNC(=O)N1CCc2cc(OC)c(OC)cc2C1c1ccccc1` (centres undefined), the ED50 was 11 mg/kg in the assay with Mus musculus [1] and 31.7 mg/kg in the assay on Mus musculus [2].

Turning to `CCNC(=O)N1CCc2cc(OC)c(OC)cc2C1c1ccc(Cl)cc1` (centres undefined), the figures for the ED50 with Mus musculus [1] and with Mus musculus [2] were 14.2 mg/kg and 30.4 mg/kg, respectively.

As for `COc1cc2c(cc1OC)C(c1ccc(F)cc1)N(C(=O)NC1CCCC1)CC2` (centres undefined), the ED50 in the assay on Mus musculus [1] is 7.24 mg/kg; in the assay with Mus musculus [2], 27.7 mg/kg.

Turning to `CCCCNC(=O)N1CCc2cc(OC)c(OC)cc2C1c1ccc(F)cc1` (centres undefined), the ED50 with Mus musculus [1] was 13.7 mg/kg; in the assay with Mus musculus [2], over 35 mg/kg.

Turning to `CCNC(=O)N1CCc2cc(OC)c(OC)cc2C1c1ccc(Br)cc1` (centres undefined), the median effective dose (ED50) with Mus musculus [1] and in the assay on Mus musculus [2] was over 35 mg/kg throughout.

Turning to `COc1cc2c(cc1OC)C(c1ccccc1)N(C(=O)NC(C)(C)C)CC2` (centres undefined), the results for the ED50 in the assay on Mus musculus [1] and in the assay with Mus musculus [2] were 13.9 mg/kg and 27.5 mg/kg, respectively.

Regarding `COc1cc2c(cc1OC)C(c1ccc(Br)cc1)N(C(=O)NC(C)C)CC2` (centres undefined), the ED50 in the assay on Mus musculus [1] is 23.6 mg/kg; in the assay with Mus musculus [2], over 35 mg/kg.

As to `CCCCNC(=O)N1CCc2cc(OC)c(OC)cc2C1c1ccc(Cl)cc1` (centres undefined), the values for the ED50 with Mus musculus [1] and in the assay with Mus musculus [2] were 16.5 mg/kg and over 35 mg/kg, respectively.

`CCCNC(=O)N1CCc2cc(OC)c(OC)cc2C1c1ccc(Cl)cc1` (centres undefined): the median effective dose (ED50) was 23.4 mg/kg in the assay on Mus musculus [1] and over 35 mg/kg in the assay on Mus musculus [2].

Regarding `CCNC(=O)N1CCc2cc(OC)c(OC)cc2C1c1ccc(F)cc1` (centres undefined), the median effective dose (ED50) in the assay on Mus musculus [1] and with Mus musculus [2] was over 35 mg/kg in each case.

For `COc1cc2c(cc1OC)C(c1ccc(Cl)cc1)N(C(=O)NC(C)(C)C)CC2` (centres undefined), the ED50 with Mus musculus [1] is 13.8 mg/kg; with Mus musculus [2] it was 30.6 mg/kg.

Take `COc1cc2c(cc1OC)C(c1ccc(F)cc1)N(C(=O)NC1CCCCC1)CC2` (centres undefined): the median effective dose (ED50) in the assay on Mus musculus [1] and in the assay on Mus musculus [2] was over 35 mg/kg each time.

Consider `COc1cc2c(cc1OC)C(c1ccc(Cl)cc1)N(C(=O)NC1CCCCC1)CC2` (centres undefined), for which the figures for the ED50 with Mus musculus [1] and in the assay on Mus musculus [2] were 14.2 mg/kg and over 35 mg/kg, respectively.

For `NCC1(CC(=O)O)CCCCC1` [GABAPENTIN], the 50% effective dose (ED50) in the assay on Mus musculus [1] is 21.5 mg/kg; with Mus musculus [2], over 35 mg/kg.

Regarding `COc1cc2c(cc1OC)C(c1ccccc1)N(C(=O)NC1CCCCC1)CC2` (centres undefined), the median effective dose (ED50) in the assay with Mus musculus [1] was 9.38 mg/kg; in the assay with Mus musculus [2], 26.9 mg/kg.

Regarding `COc1cc2c(cc1OC)C(c1ccc(Br)cc1)N(C(=O)NC1CCCCC1)CC2` (centres undefined), the ED50 in the assay with Mus musculus [1] was 19.3 mg/kg; in the assay with Mus musculus [2], over 35 mg/kg.

Turning to `COc1cc2c(cc1OC)C(c1ccc(Br)cc1)N(C(=O)NC1CCCC1)CC2` (centres undefined), the figures for the median effective dose (ED50) with Mus musculus [1] and with Mus musculus [2] were 14.7 mg/kg and over 35 mg/kg, respectively.

Consider `COc1cc2c(cc1OC)C(c1ccccc1)N(C(=O)NC(C)C)CC2` (centres undefined), for which the ED50 in the assay with Mus musculus [1] and in the assay on Mus musculus [2] was over 35 mg/kg throughout.

`CCCNC(=O)N1CCc2cc(OC)c(OC)cc2C1c1ccc(Br)cc1` (centres undefined): the 50% effective dose (ED50) with Mus musculus [1] was 31.2 mg/kg; with Mus musculus [2] it was over 35 mg/kg.

For the compound `COc1cc2c(cc1OC)C(c1ccc(Cl)cc1)N(C(=O)NC1CCCC1)CC2` (centres undefined), the ED50 is 12.1 mg/kg in the assay on Mus musculus [1] and over 35 mg/kg with Mus musculus [2].

As for `COc1cc2c(cc1OC)C(c1ccc(Cl)cc1)N(C(=O)NC(C)C)CC2` (centres undefined), the figures for the 50% effective dose (ED50) with Mus musculus [1] and in the assay on Mus musculus [2] were 26.1 mg/kg and over 35 mg/kg, respectively.

Regarding `CCCNC(=O)N1CCc2cc(OC)c(OC)cc2C1c1ccc(F)cc1` (centres undefined), the ED50 in the assay on Mus musculus [1] is 26.9 mg/kg; in the assay on Mus musculus [2], over 35 mg/kg.

The values above are taken from ChEMBL document CHEMBL1138544, “Solution-phase parallel synthesis and evaluation of anticonvulsant activity of N-substituted-3,4-dihydroisoquinoline-2(1H)-carboxamides” (2009).
